Assay outcomes as filed in PubChem BioAssay.
CDK5 inh: inhibitors of human CDK5/p35 kinase, primary screen, biochemical, single concentration. Cyclin-dependent kinase 5 (Homo sapiens) + Cyclin-dependent kinase 5 activator 1 (Homo …. Recombinant CDK5/p35, ADP-Glo luminescence, 60 min. inhibition, % at 10 µM. hit rate 0.01% among 330,000;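 active = highest replicate inhibition of at least 50% and at least 75% of replicates reaching 50%; inconclusive = only one of the two criteria met; inactive = both criteria failed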;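 note: plate controls were DMSO neutral control for no effect and GW8510 at 10 µM for full effect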
GSK3A inh: blockers of GSK3A enzyme activity – biochemical, luminescence, cell-free homogeneous, HTS, primary screen | Glycogen synthase kinase-3 alpha (Homo sapiens), P49840 | GSK-3 alpha kinase, ADP-Glo luminescence, 60 min | inhibition, % at 10 µM | hit rate 0.1% among 320,000 | AID 2650, 2010;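 active = more than half of replicates show inhibition above 20%; inconclusive = some but at most half of replicates above 20% inhibition; inactive = no replicate shows inhibition above 20%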;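 note: GST-tagged GSK-3 alpha with peptide substrate and 25 µM ATP; 0% = DMSO neutral wells and 100% = GW8510 positive control wells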
GSK3beta inhib: human GSK3beta kinase inhibitors, primary screen, biochemical, cell-free homogeneous, HTS; Glycogen synthase kinase-3 beta (Homo sapiens), P49841; GST-GSK3beta kinase, ADP-Glo luminescence, 60 min; hits give low values; activity score (negative = inhibition), % at 10 µM; hit rate 0.038% among 300,000; AID 2097, 2009;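 active = more than half of replicate wells score below -50%, meaning over 50% inhibition versus plate controls; inconclusive = some replicates but at most half score below -50%; inactive = no replicate scores below -50%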;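 note: 0% = median DMSO wells and -100% = median GW8510 positive control wells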
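Assay system: GST-tagged human GSK3beta kinase, cell-free; Input: 1.6 ng GSK3beta; Medium: Tris/MgCl2 kinase buffer; Timing: 60 min enzyme reaction, room temperature; Signal: ADP-Glo luminescence quantifying ADP generated by kinase; Evaluation: score relative to plate controls; Benchmarks: DMSO neutral wells and GW8510 at 20 µM as positive.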
GSIS activator: GLuc luminescence reporter in INS-1E cells, primary screen for activators of glucose-dependent secretion of insulin; INS-1E GLuc reporter insulin secretion, 2-3 h; activation, % at 16.6 µM; hit rate 0.61% among 370,000; AID 743287, 2014;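 active = lowest replicate activation of at least 40%, so every replicate reaches that level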;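 note: 0% = median of neutral control wells and 100% = median of IBMX positive control wells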
STK33 inh: inhibitors of purified STK33 kinase, primary screen, biochemical, ADP-Glo luminescence, homogeneous, cell-free; MBP phosphorylation; inhibition, % at 10 µM; hit rate 0.073% among 320,000;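 active = inhibition at or above 25%, using the most active replicate where run in duplicate; inactive = inhibition below 25%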
Target sequence (Q9BYT3 whole entry, looked up): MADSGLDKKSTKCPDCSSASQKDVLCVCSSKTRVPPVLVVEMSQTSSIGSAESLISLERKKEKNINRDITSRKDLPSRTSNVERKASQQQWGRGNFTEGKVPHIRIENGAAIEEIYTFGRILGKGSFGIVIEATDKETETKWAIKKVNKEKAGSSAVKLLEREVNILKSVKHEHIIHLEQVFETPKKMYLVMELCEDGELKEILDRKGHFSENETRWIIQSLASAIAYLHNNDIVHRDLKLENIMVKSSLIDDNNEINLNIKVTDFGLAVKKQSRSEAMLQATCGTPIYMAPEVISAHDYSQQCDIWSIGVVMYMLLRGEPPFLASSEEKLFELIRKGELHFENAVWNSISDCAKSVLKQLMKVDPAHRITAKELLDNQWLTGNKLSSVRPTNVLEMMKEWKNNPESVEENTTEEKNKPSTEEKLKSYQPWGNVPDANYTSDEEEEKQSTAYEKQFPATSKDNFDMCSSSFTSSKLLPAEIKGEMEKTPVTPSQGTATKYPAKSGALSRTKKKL
Env fusion inh: inhibitors of HIV-1 Env-driven cell-cell fusion, primary screen, HeLa-JRFL effector, CEM21 target cells, luciferase | inhibition, % at 12.3 µM | hit rate 1.1% among 360,000;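 active = mean replicate inhibition score of at least 50 and every replicate individually at or above 50; inconclusive = only one of the two criteria met; inactive = mean below 50 and not all replicates reaching 50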;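 note: 0% = plate neutral controls and 100% = maraviroc near 300 nM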
Active calls of the source: *; [ ] = another dose, or the depositor's remark. Sampled rows, rich in hits. Any-hit rate of the full collection: about 1.4%.

Cc1ccc(S(=O)(=O)N(C)C[C@@H]2Oc3ncc(/C=C/c4ccccc4)cc3C(=O)N([C@H](C)CO)C[C@@H]2C)cc1 was read as GSIS activator -12.9 and Env fusion inh 74.9*[16.7 µM].
`O=C(C[C@@H]1CC[C@H]2NC[C@@H](O)COC[C@@H]2O1)Nc1ccccc1` gave GSIS activator 9.0.
For COc1ccc(CN(C)C[C@@H]2OCCCC[C@H](C)Oc3ccc(NC(=O)Nc4ccc(C(F)(F)F)cc4)cc3C(=O)N([C@@H](C)CO)C[C@@H]2C)cc1 the results were GSIS activator 23.8 and Env fusion inh 75.5*[16.7 µM].
For COc1ccc(N2C(=O)N3[C@H](c4cccc(C)c4)[C@@H]4C(=O)N(Cc5ccccc5)C(=O)[C@@H]4[C@]3(Cc3ccccc3)C2=O)cc1 the results were GSK3A inh -2.2, GSK3beta inhib 1.6, GSIS activator -0.5, STK33 inh -1.3 and Env fusion inh 85.8*.
For CCOc1cccc(C(=O)Nc2ccc(NC(=O)c3cc4ccccc4o3)c(OC)c2)c1 the results were CDK5 inh 0.1, GSK3A inh 1.3, GSK3beta inhib 2.0, GSIS activator 12.4, STK33 inh -1.6 and Env fusion inh -12.4.
`CN(C)c1ccc(O)c2c1CC1CC3C(N(C)C)C(=O)C(C(N)=O)=C(O)[C@@]3(O)C(=O)C1=C2O` (some centres not stated) gave CDK5 inh 1.1, GSK3A inh -1.5, GSK3beta inhib 1.4, STK33 inh -2.3 and Env fusion inh 33.9.
CC1(C)Cc2c(ccc3ccccc23)C(=O)N1 was read as CDK5 inh 32.4, GSK3A inh 7.7, GSK3beta inhib -6.8, STK33 inh 2.8 and Env fusion inh 79.7*.
For C[C@@H]1CCCCO[C@H](CN(C)S(C)(=O)=O)[C@@H](C)CN([C@@H](C)CO)C(=O)c2cc(NC(=O)Nc3ccc(C(F)(F)F)cc3)ccc2O1 the results were GSIS activator -10.4 and Env fusion inh 13.9[16.7 µM].
Cc1ccc(S(=O)(=O)N(C)C[C@H]2Oc3ccc(NC(=O)Nc4ccc(C(F)(F)F)cc4)cc3CC(=O)N([C@H](C)CO)C[C@H]2C)cc1 was read as GSIS activator -3.1 and Env fusion inh 37.3[16.7 µM].
Cc1noc(C)c1S(=O)(=O)N(C)C[C@@H]1Oc2ccc(NS(=O)(=O)c3ccc(F)cc3)cc2CC(=O)N([C@@H](C)CO)C[C@@H]1C was read as GSIS activator -3.4 and Env fusion inh 7.1[16.7 µM].
Screening CC(C)CC#Cc1ccc2c(c1)O[C@H](CN(C)C(=O)C1CCCCC1)[C@@H](C)CN([C@H](C)CO)S2(=O)=O returned GSIS activator -4.1 and Env fusion inh -0.8[16.7 µM].
O=C(CSc1nc2[nH]ncc2c(=O)n1-c1ccccc1)NCc1cccs1 was read as CDK5 inh 0.8, GSK3A inh 5.1, GSK3beta inhib -2.8, GSIS activator -12.3, STK33 inh 0.2 and Env fusion inh 13.0.
Screening C[C@@H]1CN([C@H](C)CO)S(=O)(=O)c2ccc(Br)cc2O[C@@H]1CN(C)Cc1ccc(-c2ccccc2)cc1 returned GSIS activator -31.3 and Env fusion inh 75.9*.
Screening CC(C)NC(=O)Nc1ccc2c(c1)C(=O)N([C@H](C)CO)C[C@H](C)[C@@H](CN(C)Cc1ccncc1)OCCCC[C@H](C)O2 returned GSIS activator 12.9 and Env fusion inh -4.3[16.7 µM].
CC1CN(S(=O)(=O)c2cc(C(=O)NCCC3=CCCCC3)ccc2Cl)CC(C)O1 (configuration not stated) was read as CDK5 inh -0.8, GSK3A inh 0.5, GSK3beta inhib -1.7, GSIS activator 27.5, STK33 inh -0.9 and Env fusion inh 68.2*.
CCOC(=O)N(C)c1c(CC)nc2c(OCc3ccc(F)c(F)c3)cccn12 was read as GSIS activator -21.9 and Env fusion inh 17.0.
`C[C@H]1CN([C@@H](C)CO)C(=O)c2cc(/C=C/c3ccccc3)cnc2O[C@H]1CN(C)S(=O)(=O)c1ccccc1` gave GSIS activator -30.3 and Env fusion inh 7.8[16.7 µM].
Cc1noc(C)c1NC(=O)Nc1ccc2c(c1)C(=O)N([C@@H](C)CO)C[C@@H](C)[C@H](CN(C)Cc1ccc(Oc3ccccc3)cc1)O2 was read as GSIS activator 1.3.
Screening CC1CCCC=CC2CC(OC(=O)CN(C)C)CC2C(O)C=CC(=O)O1 (configuration not stated) returned CDK5 inh -0.4 and Env fusion inh 62.4*.
Screening O=C(COc1ccc2c(c1)OCO2)Nc1ccc2c(c1)oc1ccccc12 returned CDK5 inh -0.3, GSK3beta inhib 2.2, GSIS activator 80.8* and STK33 inh -0.6.
O=C(N(c1ccccn1)c1ccccn1)C12CC3CC(CC(Cl)(C3)C1)C2 was read as CDK5 inh -1.0, GSK3A inh -3.5, GSK3beta inhib 4.0, GSIS activator 12.9, STK33 inh -0.5 and Env fusion inh 72.8*.
Screening O=C(Cn1c(C(F)(F)F)nc2ccccc21)c1ccc(Cl)cc1 returned CDK5 inh -2.8, GSK3A inh 0.3, GSK3beta inhib -3.4, STK33 inh -0.3 and Env fusion inh 64.4*.
Screening Oc1ccc(C[C@@H]2CNCCN2CCc2cc(C(F)(F)F)cc(C(F)(F)F)c2)cc1 returned CDK5 inh 0.9, GSK3A inh 8.5, GSK3beta inhib -3.4, GSIS activator -17.2, STK33 inh -2.0 and Env fusion inh 10.3.
CCN(CC)c1ccc(/C=C2/C(=O)c3ccc(C(=O)O)cc3C2=O)cc1 was read as CDK5 inh 6.2, GSK3A inh 22.5, GSIS activator -88.8, STK33 inh 77.9* and Env fusion inh -1.8.
For COc1ccc2oc(-c3ccncc3)cc(=O)c2c1 the results were CDK5 inh 0.8, GSIS activator 52.6* and Env fusion inh 30.3.
`COc1ccc(C(=O)O/N=C(/C)c2cccs2)cc1` gave CDK5 inh 39.7, GSK3A inh 31.7, GSK3beta inhib -37.2, GSIS activator 4.5 and STK33 inh 46.5*.
Screening COc1ccccc1S(=O)(=O)N[C@H]1CC[C@H](CC(=O)N2CCN(C)CC2)O[C@H]1CO returned GSIS activator 27.0 and Env fusion inh 62.0*[16.7 µM].
Screening NS(=O)(=O)c1ccc(N=Nc2ccc(O)c3ncccc23)cc1 returned CDK5 inh 1.3, GSK3A inh -1.2, GSK3beta inhib 0.5, GSIS activator 0.3, STK33 inh -0.1 and Env fusion inh 61.1*.
`CC1(C(=O)NS(=O)(=O)c2ccc(Cl)s2)CCN1C(=O)C1(c2ccc(Cl)cc2)CCC1` (configuration not stated) gave GSIS activator 58.9* and Env fusion inh inactive.
